Activity calls are given as the source filed them. No cut-off for these calls is given here.
Legend:
[1] = system: U-937; assay: Antiproliferative activity against human U937 cells after 48 hrs by cell titer-glo assay; format: functional, cell-based; settings: U-937, 48 h
Outline: (§1)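 Cells kept in RPMI-1640 with 10% FBS at 37 °C, 5% CO2. 10^4 suspension cells were plated immediately before dosing. Compounds were added at 0.1–100 µM, final 1% DMSO, with DMSO vehicle control, and incubated 48 h. CellTiter-Glo luminescence was read. EC50 is the dose reducing luminescence to 50% of untreated cultures.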

[2] = system: Jurkat; assay: Antiproliferative activity against human Jurkat JA16 cells after 48 hrs by cell titer-glo assay; format: functional, cell-based
[3] = system: SK-BR-3; assay: Antiproliferative activity against human SK-BR-3 cells after 48 hrs by cell titer-glo assay; format: functional, cell-based; settings: SK-BR-3, 48 h
[4] = system: HT-29; assay: Antiproliferative activity against human HT-29 cells after 48 hrs by cell titer-glo assay; format: functional, cell-based; settings: HT-29, 48 h
[5] = system: HL-60; assay: Antiproliferative activity against human HL60 cells after 48 hrs by cell titer-glo assay; format: functional, cell-based; settings: HL-60, 48 h
[6] = system: K562; assay: Antiproliferative activity against human K562 cells after 48 hrs by cell titer-glo assay; format: functional, cell-based; settings: K562, 48 h; outline: as §1
[7] = molecular target: T1, Protein deacetylase HDAC6 (Homo sapiens) (UniProt Q9UBN7); assay: Inhibition of recombinant FLAG-tagged HDAC6 assessed as [3H]acetic acid release preincubated for 30 mins measured after 2 hrs by scintillation counting
T1 sequence (whole entry): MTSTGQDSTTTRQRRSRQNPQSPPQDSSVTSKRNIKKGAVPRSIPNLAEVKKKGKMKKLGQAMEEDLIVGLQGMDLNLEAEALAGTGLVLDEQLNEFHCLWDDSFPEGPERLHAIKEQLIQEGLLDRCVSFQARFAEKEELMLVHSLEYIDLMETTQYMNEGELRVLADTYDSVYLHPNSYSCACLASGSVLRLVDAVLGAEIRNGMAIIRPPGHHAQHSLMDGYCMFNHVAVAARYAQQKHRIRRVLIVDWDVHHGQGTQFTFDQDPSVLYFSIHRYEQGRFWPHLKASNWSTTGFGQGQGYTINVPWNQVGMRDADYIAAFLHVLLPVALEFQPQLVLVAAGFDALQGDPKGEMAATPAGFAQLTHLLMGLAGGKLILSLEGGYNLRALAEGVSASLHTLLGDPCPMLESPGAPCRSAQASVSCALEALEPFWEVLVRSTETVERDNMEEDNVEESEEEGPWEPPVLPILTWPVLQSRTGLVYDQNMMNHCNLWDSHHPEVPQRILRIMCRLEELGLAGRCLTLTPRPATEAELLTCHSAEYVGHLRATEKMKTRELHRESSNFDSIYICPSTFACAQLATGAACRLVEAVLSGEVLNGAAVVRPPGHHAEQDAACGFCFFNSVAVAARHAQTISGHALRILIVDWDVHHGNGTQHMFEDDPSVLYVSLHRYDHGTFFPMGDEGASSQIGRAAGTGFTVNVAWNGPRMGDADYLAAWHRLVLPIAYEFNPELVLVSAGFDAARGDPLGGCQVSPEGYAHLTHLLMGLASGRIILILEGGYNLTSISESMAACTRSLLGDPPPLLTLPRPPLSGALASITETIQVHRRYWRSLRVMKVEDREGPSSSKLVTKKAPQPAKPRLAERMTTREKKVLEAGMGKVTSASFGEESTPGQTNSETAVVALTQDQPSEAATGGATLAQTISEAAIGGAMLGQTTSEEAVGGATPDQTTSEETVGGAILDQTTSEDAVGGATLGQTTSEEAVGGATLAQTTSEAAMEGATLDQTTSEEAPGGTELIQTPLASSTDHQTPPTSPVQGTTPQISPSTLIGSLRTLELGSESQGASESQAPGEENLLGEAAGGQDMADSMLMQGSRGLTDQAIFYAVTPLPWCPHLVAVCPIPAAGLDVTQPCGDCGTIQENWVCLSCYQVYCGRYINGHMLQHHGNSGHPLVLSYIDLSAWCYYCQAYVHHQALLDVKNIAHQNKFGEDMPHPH
Outline: (§2)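 FLAG-tagged HDAC1 or HDAC6 was immunopurified from stably expressing cell lines and washed in HDAC buffer (10 mM Tris-HCl pH 8.0, 10 mM NaCl, 10% glycerol). Enzyme was preincubated with inhibitor (1 µM) for 30 min at 4 °C, then given 20 000 cpm [3H]peracetylated H4 peptide for 2 h at 37 °C. The reaction was stopped with acetic acid/HCl, extracted into ethyl acetate, and released [3H]acetate counted by scintillation.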

[8] = molecular target: Histone deacetylase 1 (Homo sapiens) (UniProt Q13547); assay: Inhibition of recombinant FLAG-tagged HDAC1 assessed as [3H]acetic acid release preincubated for 30 mins measured after 2 hrs by scintillation counting; outline: as §2
[9] = Therapeutic ratio, EC50 for human PBMC to EC50 for human 937 cells; settings: human PBMC versus human 937 cells
[10] = system: Mus musculus; assay: Toxicity in FVB mouse assessed as mortality at 50 mg/kg, po administered 5 times per week for 2 weeks measured up to 1 month; format: organism-based; design: dose 50 mg/kg, route oral; settings: in vivo, 336 h
Outline: (§3)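 8-week-old Fvb mice, SPF-housed in ventilated cages with acidified water, randomly assigned (n = 3 per group) to compound or solvent-only vehicle. Dosing was by oral gavage five times weekly for 2 weeks. Survival was monitored with body weight and blood counts during dosing, and deaths were also recorded during the month after treatment stopped.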

[11] = system: Mus musculus; assay: Toxicity in FVB mouse assessed as effect on number of platelets at 50 mg/kg, po administered 5 times per week for 2 weeks measured during test (reference value: 454 +/- 93 10^3/mm^3); format: organism-based; design: dose 50 mg/kg, route oral; settings: in vivo, 336 h
Outline: (§4)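 8-week-old FVB mice were housed specific-pathogen-free and randomly assigned, n = 3 per group. They received 50 mg/kg compound or vehicle alone by oral gavage, five times weekly for 2 weeks. Body weight and survival were monitored. Differential blood counts came from nonlethal retro-orbital bleeds before study (J-5), during study (J5) and at end point (J12). Values are means ± spread for n = 3.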

[12] = system: Mus musculus; assay: Toxicity in FVB mouse assessed as effect on body weight at 50 mg/kg, po administered 5 times per week for 2 weeks; format: organism-based; design: dose 50 mg/kg, route oral; settings: in vivo, 336 h; outline: as §4
[13] = system: Mus musculus; assay: Toxicity in FVB mouse assessed as effect on mean platelet volume at 50 mg/kg, po administered 5 times per week for 2 weeks (reference value: 8.8 +/- 0.1 microm^3); format: organism-based; design: dose 50 mg/kg, route oral; settings: in vivo, 336 h; outline: as §4
[14] = system: Mus musculus; assay: Toxicity in FVB mouse assessed as effect on mean cell volume of red cells at 50 mg/kg, po administered 5 times per week for 2 weeks measured during test (reference value: 43.7 +/- 0.4 microm^3); format: organism-based; design: dose 50 mg/kg, route oral; settings: in vivo, 336 h; outline: as §4
[15] = system: Mus musculus; assay: Toxicity in FVB mouse assessed as effect on number of WBC at 50 mg/kg, po administered 5 times per week for 2 weeks (reference value: 9.1 +/- 0.2 10^3/mm^3); format: organism-based; design: dose 50 mg/kg, route oral; settings: in vivo, 336 h; outline: as §4
[16] = system: Mus musculus; assay: Toxicity in FVB mouse assessed as effect on number of WBC at 50 mg/kg, po administered 5 times per week for 2 weeks measured during test (reference value: 9.1 +/- 0.2 10^3/mm^3); format: organism-based; design: dose 50 mg/kg, route oral; settings: in vivo, 336 h; outline: as §4
[17] = system: Mus musculus; assay: Toxicity in FVB mouse assessed as effect on number of RBC at 50 mg/kg, po administered 5 times per week for 2 weeks (reference value: 7.7 +/- 0.1 10^6/mm^3); format: organism-based; design: dose 50 mg/kg, route oral; settings: in vivo, 336 h; outline: as §4
[18] = system: Mus musculus; assay: Toxicity in FVB mouse assessed as effect on number of platelets at 50 mg/kg, po administered 5 times per week for 2 weeks (reference value: 514 +/- 42.8 10^3/mm^3); format: organism-based; design: dose 50 mg/kg, route oral; settings: in vivo, 336 h; outline: as §4
[19] = system: Mus musculus; assay: Toxicity in FVB mouse assessed as effect on mean platelet volume at 50 mg/kg, po administered 5 times per week for 2 weeks measured during test (reference value: 8.4 +/- 0.5 microm^3); format: organism-based; design: dose 50 mg/kg, route oral; settings: in vivo, 336 h; outline: as §4
[20] = system: Mus musculus; assay: Toxicity in FVB mouse assessed as mortality at 50 mg/kg, po administered 5 times per week for 2 weeks; format: organism-based; design: dose 50 mg/kg, route oral; settings: in vivo, 336 h; outline: as §3
[21] = system: Mus musculus; assay: Toxicity in FVB mouse assessed as effect on mean cell volume of red cells at 50 mg/kg, po administered 5 times per week for 2 weeks (reference value: 43.9 +/- 0.5 microm^3); settings: in vivo, 336 h
[22] = system: Mus musculus; assay: Toxicity in FVB mouse assessed as effect on body weight at 50 mg/kg, po administered 5 times per week for 2 weeks measured during test; format: organism-based; design: dose 50 mg/kg, route oral; settings: in vivo, 336 h; outline: as §4
[23] = system: Mus musculus; assay: Toxicity in FVB mouse assessed as effect on number of RBC at 50 mg/kg, po administered 5 times per week for 2 weeks measured during test (reference value: 8.1 +/- 0.2 10^6/mm^3); format: organism-based; design: dose 50 mg/kg, route oral; settings: in vivo, 336 h; outline: as §4
[24] = system: Mus musculus; assay: Toxicity in FVB mouse assessed as effect on hematocrit at 50 mg/kg, po administered 5 times per week for 2 weeks measured during test; format: organism-based; design: dose 50 mg/kg, route oral; settings: in vivo, 336 h; outline: as §4
[25] = system: Mus musculus; assay: Toxicity in FVB mouse assessed as effect on hematocrit at 50 mg/kg, po administered 5 times per week for 2 weeks; format: organism-based; design: dose 50 mg/kg, route oral; settings: in vivo, 336 h; outline: as §4

Sequence of Histone deacetylase 1 (Homo sapiens) (Q13547 whole entry): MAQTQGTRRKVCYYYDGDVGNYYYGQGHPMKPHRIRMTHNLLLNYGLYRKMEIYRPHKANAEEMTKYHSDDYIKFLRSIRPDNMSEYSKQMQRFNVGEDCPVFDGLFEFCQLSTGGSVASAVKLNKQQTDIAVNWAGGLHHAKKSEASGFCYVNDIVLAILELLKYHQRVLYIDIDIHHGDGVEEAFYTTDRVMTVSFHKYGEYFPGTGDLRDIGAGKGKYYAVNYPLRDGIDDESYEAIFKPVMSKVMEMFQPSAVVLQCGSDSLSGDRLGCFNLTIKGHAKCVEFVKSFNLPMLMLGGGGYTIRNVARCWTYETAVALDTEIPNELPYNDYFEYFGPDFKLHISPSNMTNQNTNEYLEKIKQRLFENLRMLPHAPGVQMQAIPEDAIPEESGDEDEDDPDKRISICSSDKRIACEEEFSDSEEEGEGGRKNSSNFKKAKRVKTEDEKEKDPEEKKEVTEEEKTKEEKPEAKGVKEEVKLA

SMILES	EC50 [1] [µM]	EC50 [2] [µM]	EC50 [3] [µM]	EC50 [4] [µM]	EC50 [5] [µM]	EC50 [6] [µM]	Activity [7]	Activity [8]	other results
O=C(CCCCCCC(=O)Nc1ccc2ccccc2c1)NO	0.35	0.4	1.8	0.85	1.16	3	Active	Active	–
CN(C)c1ccc(NC(=O)CCCCCCC(=O)NO)cc1	1.7	–	4.2	3.15	–	–	Active	Active	–
N#Cc1ccc(NC(=O)CCCCCCC(=O)NO)cc1	7	–	8.8	42	–	–	–	–	–
O=C(CCCCCCC(=O)Nc1cccc(F)c1)NO	0.5	0.64	1.9	1.4	1.25	2.4	Active	Active	–
O=C(CCCCCCC(=O)Nc1[nH]c(=O)ncc1F)NO	26.5	16	40.5	63	18	> 100	–	–	–
O=C(CCCCCCC(=O)Nc1ccc(Cl)cc1)NO	0.55	0.77	2.3	2.1	1.87	3.3	Active	Active	–
O=C(O)CCCCCCC(=O)NO	> 100	> 100	> 100	> 100	> 100	> 100	–	–	–
Nc1ccc(NC(=O)CCCCCCC(=O)NO)cc1	6.4	–	8.5	18	–	–	–	–	–
O=C(CCCCCCC(=O)Nc1ccc(O)cc1)NO	6.4	–	11	15	–	–	–	–	–
O=C(CCCCCCC(=O)Nc1cccc2cccnc12)NO	26	–	> 100	> 100	–	–	–	–	–
O=C(CCCCCCC(=O)Nc1ccccc1)NO [VORINOSTAT]	0.82	–	–	–	–	2.2	–	–	Activity [10]: Non-toxic; Activity [11]: 617 10^3/mm3; Activity [12]: 96.2%; Activity [13]: 8.4 um3; Activity [14]: 44.1 um3; Activity [15]: 8.3 10^3/mm3; Activity [16]: 5.9 10^3/mm3; Activity [17]: 7.6 10^6/mm3; Activity [18]: 538 10^3/mm3; Activity [19]: 7.7 um3; Activity [20]: Non-toxic; Activity [21]: 44.5 um3; Activity [22]: 94.9%; Activity [23]: 8.3 10^6/mm3; Activity [24]: 36.5%; Activity [25]: 33.7%
O=C(CCCCCCC(=O)Nc1cccc(Cl)c1)NO	0.35	0.58	2	1	2.1	3.5	Active	Active	–
O=C(CCCCCCC(=O)Nc1ccc([N+](=O)[O-])cc1)NO	22	–	58	76	–	–	–	–	–
O=C(CCCCCCC(=O)NO)NO [SUBEROHYDROXAMIC ACID]	23	–	27	32	–	–	–	–	–

The next lines start with results.

EC50 [1] [µM]	EC50 [2] [µM]	EC50 [3] [µM]	EC50 [4] [µM]	EC50 [5] [µM]	EC50 [6] [µM]	Activity [7]	Activity [8]	SMILES	other results
1.2	–	26	6.4	–	–	–	–	O=C(CCCCCCC(=O)Nc1cccc(C(F)(F)F)c1)NO	–
0.3	0.18	1.2	1.4	0.35	0.8	Active	Active	O=C(CCCCCCC(=O)Nc1cc2ccc3cccc4ccc(c1)c2c34)NO	selectivity ratio [9]: 15
6.8	–	17.5	17	–	–	–	–	O=C(CCCCCCC(=O)Nc1ccccc1Br)NO	–
0.6	0.43	4	2.5	1.13	3.5	Active	Active	O=C(CCCCCCC(=O)Nc1ccc2c(c1)Cc1ccccc1-2)NO	–
14	–	73.5	27	–	–	–	–	O=C(CCCCCCC(=O)Nc1ccccc1-c1ccccc1)NO	–
0.45	0.53	2.2	1.4	1.54	2.1	Active	Active	O=C(CCCCCCC(=O)Nc1ccc(C(F)(F)F)cc1)NO	–
1.8	–	3	4.2	–	–	Active	Active	O=C(CCCCCCC(=O)Nc1ccc(F)cc1)NO	–

Reference: ChEMBL document CHEMBL1156940, “Modified cap group suberoylanilide hydroxamic acid histone deacetylase inhibitor derivatives reveal improved selective antileukemic activity” (J Med Chem, 2010)
